What was measured:
Type in all cases: functional
Mus musculus [1] = test: Antinociceptive activity in ip dosed Swiss albino mouse assessed as latency time by hot plate method
Summary of the method: (§1)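 Swiss albino mice (20–25 g) were housed 7 days at 30 ± 1 °C before testing, in groups of six. Compounds were given ip at 9.5–12.58 mg/kg as a 0.2% Tween suspension. Mice were placed on a 55 ± 0.5 °C hot plate before dosing and at 15, 30, 60 and 120 min after dosing, with a 15 s cut-off. Significance was assessed by Student's t test.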

Mus musculus [2] = test: Antinociceptive activity in ip dosed Swiss albino mouse assessed as latency time after 15 mins by hot plate method; summary of the method: as §1
Mus musculus [3] = test: Antinociceptive activity in ip dosed Swiss albino mouse assessed as latency time after 30 mins by hot plate method; summary of the method: as §1
Mus musculus [4] = test: Antinociceptive activity in ip dosed Swiss albino mouse assessed as latency time after 60 mins by hot plate method; summary of the method: as §1
Mus musculus [5] = test: Antinociceptive activity in ip dosed Swiss albino mouse assessed as latency time after 120 mins by hot plate method; summary of the method: as §1
Mus musculus [6] = test: Antinociceptive activity in ip dosed Swiss albino mouse assessed as latency time by tail flick method
Summary of the method: (§2)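 Swiss albino mice (20–25 g) received compounds ip at 9.5–12.58 mg/kg in 0.2% Tween suspension. Tail-flick latency to radiant heat was measured, with stimulus intensity set to give a 3–4 s baseline. Readings were taken just before injection and at 15, 30, 60 and 120 min after. Significance was assessed by Student's t test.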

Mus musculus [7] = test: Antinociceptive activity in ip dosed Swiss albino mouse assessed as latency time after 15 mins by tail flick method; summary of the method: as §2
Mus musculus [8] = test: Antinociceptive activity in ip dosed Swiss albino mouse assessed as latency time after 30 mins by tail flick method; summary of the method: as §2
Mus musculus [9] = test: Antinociceptive activity in ip dosed Swiss albino mouse assessed as latency time after 60 mins by tail flick method; summary of the method: as §2
Mus musculus [10] = test: Antinociceptive activity in ip dosed Swiss albino mouse assessed as latency time after 120 mins by tail flick method; summary of the method: as §2
Rattus norvegicus = test: Antiinflammatory activity assessed as reduction of carrageenan-induced paw volume in intraperitoneally dosed Wistar rat after 3 hrs; design: scale not given: the % may be the effect or the level left
Summary of the method: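 Wistar rats of either sex (120–150 g) were dosed ip with compounds at 9.5–12.58 mg/kg in 0.2% Tween suspension. After 1 h, 0.05 ml of 1.0% w/v carrageenan in 0.9% NaCl was injected into the left hind paw. Paw volume was measured by mercury-displacement plethysmometry before injection and at 1, 2 and 3 h. Percent inhibition of the 3 h swelling was calculated.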

| Structure (SMILES) | Activity (Mus musculus [1]) | Activity (Mus musculus [2]) | Activity (Mus musculus [3]) | Activity (Mus musculus [4]) | Activity (Mus musculus [5]) | Activity (Mus musculus [6]) | Activity (Mus musculus [7]) | Activity (Mus musculus [8]) | Activity (Mus musculus [9]) | Activity (Mus musculus [10]) | Activity (Rattus norvegicus) |
| --- | --- | --- | --- | --- | --- | --- | --- | --- | --- | --- | --- |
| Clc1ccccc1-c1nc(-c2ccccc2)c(-c2ccccc2)[nH]1 | 4.67 s | 4.62 s | 6.25 s | 8.2 s | 9.01 s | 4.2 s | 4.14 s | 5.78 s | 7.27 s | 8.85 s | 62.8% |
| O=[N+]([O-])c1ccccc1-c1nc(-c2ccccc2)c(-c2ccccc2)[nH]1 | 4.5 s | 4.52 s | 4.62 s | 4.67 s | 4.71 s | 4.09 s | 4.1 s | 4.38 s | 4.38 s | 4.39 s | 30.24% |
| Clc1cccc(-c2nc(-c3ccccc3)c(-c3ccccc3)[nH]2)c1 | 4.68 s | 5.14 s | 6.18 s | 7.78 s | 8.91 s | 4.12 s | 4.12 s | 4.98 s | 6.89 s | 8.18 s | 55.82% |
| COc1cc(-c2nc(-c3ccccc3)c(-c3ccccc3)[nH]2)ccc1O | 4.68 s | 5.23 s | 6.2 s | 7.92 s | 8.99 s | 4.16 s | 4.12 s | 5.57 s | 7.18 s | 8.34 s | 58.14% |
| Fc1ccc(-c2nc(-c3ccccc3)c(-c3ccccc3)[nH]2)cc1 | 4.78 s | 4.93 s | 7.5 s | 9.33 s | 10.83 s | 4.55 s | 4.87 s | 7.14 s | 8.92 s | 10.67 s | 79.07% |
| Ic1ccc(-c2nc(-c3ccccc3)c(-c3ccccc3)[nH]2)cc1 | 4.45 s | 4.64 s | 5.33 s | 6.18 s | 6.18 s | 4.16 s | 4.26 s | 5.21 s | 5.89 s | 6.5 s | 27.91% |
| Clc1ccc(-c2nc(-c3ccccc3)c(-c3ccccc3)[nH]2)cc1 | 4.66 s | 4.9 s | 7.43 s | 8.98 s | 10.35 s | 4.52 s | 4.67 s | 6.92 s | 8.37 s | 10.5 s | 81.4% |
| Oc1ccc(-c2nc(-c3ccccc3)c(-c3ccccc3)[nH]2)cc1 | 4.55 s | 4.81 s | 7.21 s | 8.63 s | 10.33 s | 4.4 s | 4.48 s | 6.79 s | 8.18 s | 10.33 s | 83.73% |
| CN(C)c1ccc(-c2nc(-c3ccccc3)c(-c3ccccc3)[nH]2)cc1 | 4.5 s | 4.76 s | 7.16 s | 8.33 s | 10.3 s | 4.26 s | 4.45 s | 6.32 s | 7.93 s | 10.18 s | 69.77% |
| Cc1ccc(-c2nc(-c3ccccc3)c(-c3ccccc3)[nH]2)cc1 | 4.35 s | 4.5 s | 4.62 s | 4.83 s | 4.82 s | 4.14 s | 4.14 s | 4.82 s | 4.82 s | 4.89 s | 11.63% |
| COc1ccccc1-c1nc(-c2ccccc2)c(-c2ccccc2)[nH]1 | 4.9 s | 4.94 s | 6.89 s | 8.65 s | 9.25 s | 4.21 s | 4.21 s | 5.98 s | 7.64 s | 9.23 s | 65.12% |
| Cc1cccc(-c2nc(-c3ccccc3)c(-c3ccccc3)[nH]2)c1 | 4.56 s | 4.6 s | 4.63 s | 4.67 s | 5.72 s | 4.1 s | 4.1 s | 4.48 s | 5.89 s | 5.93 s | 9.31% |
| Cc1nc(-c2ccccc2)c(-c2ccccc2)[nH]1 | 4.65 s | 5.1 s | 5.33 s | 5.47 s | 5.52 s | 4.12 s | 4.17 s | 4.28 s | 4.35 s | 4.35 s | 25.59% |
| O=[N+]([O-])c1cccc(-c2nc(-c3ccccc3)c(-c3ccccc3)[nH]2)c1 | 4.55 s | 4.56 s | 4.6 s | 4.62 s | 5.62 s | 4.09 s | 4.09 s | 4.36 s | 5.74 s | 5.82 s | 4.66% |
| COc1cccc(-c2nc(-c3ccccc3)c(-c3ccccc3)[nH]2)c1 | 4.67 s | 5.02 s | 6.15 s | 7.42 s | 8.79 s | 4.12 s | 4.12 s | 4.56 s | 6.75 s | 7.99 s | 37.21% |
| Brc1ccc(-c2nc(-c3ccccc3)c(-c3ccccc3)[nH]2)cc1 | 4.45 s | 4.65 s | 6.37 s | 6.38 s | 6.38 s | 4.2 s | 4.45 s | 5.33 s | 6.5 s | 6.83 s | 74.42% |
| Nc1ccc(-c2nc(-c3ccccc3)c(-c3ccccc3)[nH]2)cc1 | 4.48 s | 4.69 s | 7.01 s | 8.25 s | 10.08 s | 4.22 s | 4.27 s | 6.18 s | 7.77 s | 10.05 s | 81.4% |
| Oc1ccccc1-c1nc(-c2ccccc2)c(-c2ccccc2)[nH]1 | 4.89 s | 4.93 s | 6.32 s | 8.59 s | 9.16 s | 4.2 s | 4.18 s | 5.82 s | 7.53 s | 9.12 s | 60.47% |

Source: ChEMBL document CHEMBL1144541, “Antinociceptive and antiinflammatory activities and QSAR studies on 2-substituted-4,5-diphenyl-1H-imidazoles” (2007)
